# In ChEMBL document CHEMBL5058577, “EUbOPEN Chemogenomics Library 2 (Multiplex)” (2022):
# Tested on: Fibroblast
# Assay: Multiplex assay against human fibroblast
# Assay type: toxicity, cell-based
# How it was run: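 Live cells were stained at seeding with Hoechst33342, BioTracker Green Microtubule Cytoskeleton Dye, MitoTracker Red and Annexin V Alexa Fluor 680. Following compound addition, they were imaged on a CQ1 microscope at 37°C and 5% CO2 and gated by CellPathfinder machine learning into Hoechst high-intensity objects or normal cells, with normal cells split into healthy, pyknosed or fragmented nuclei and pyknosed cells into mitotic or apoptotic. Tubulin, mitochondrial-mass and membrane-permeability phenotypes are per cents of healthy-nucleus cells.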
# [1] = 12 h, 1 µM, compound concentration 1 uM, replicate 1
# [2] = 12 h, 1 µM, compound concentration 1 uM, replicate 2
# [3] = 12 h, 10 µM, compound concentration 10 uM, replicate 1
# [4] = 12 h, 10 µM, compound concentration 10 uM, replicate 2
# [5] = 24 h, 1 µM, compound concentration 1 uM, replicate 1
# [6] = 24 h, 1 µM, compound concentration 1 uM, replicate 2
# [7] = 24 h, 10 µM, compound concentration 10 uM, replicate 1
# [8] = 24 h, 10 µM, compound concentration 10 uM, replicate 2
# [9] = 48 h, 1 µM, compound concentration 1 uM, replicate 1
# [10] = 48 h, 1 µM, compound concentration 1 uM, replicate 2
# [11] = 48 h, 10 µM, compound concentration 10 uM, replicate 1
# [12] = 48 h, 10 µM, compound concentration 10 uM, replicate 2
compound,measurement,setting,value
COc1cc(C(=O)N2CC[C@@H](O)[C@@H](N)C2)cc2nc(-c3cc4ccccc4n3CC3CC3)n(C)c12.Cl,Population Apoptotic (%),[1],21%
same,Population Fragmented Nuclei (%),[1],25%
same,Population Healthy Nuclei (%),[1],62%
same,Population Hoechst High Intensity Objects (%),[1],2%
same,Population Membrane Permeable-Phenotype (%),[1],0%
same,Population Mitochondria Different-Phenotype (%),[1],4%
same,Population Mitotic Cells (%),[1],78%
same,Population Normal (%),[1],97%
same,Population Pyknosed Nuclei (%),[1],12%
same,Population Tubulin-Different-Phenotype (%),[1],55%
same,Total Cell Count,[1],160
same,Population Apoptotic (%),[2],48%
same,Population Fragmented Nuclei (%),[2],24%
same,Population Healthy Nuclei (%),[2],44%
same,Population Hoechst High Intensity Objects (%),[2],3%
same,Population Membrane Permeable-Phenotype (%),[2],10%
same,Population Mitochondria Different-Phenotype (%),[2],14%
same,Population Mitotic Cells (%),[2],51%
same,Population Normal (%),[2],96%
same,Population Pyknosed Nuclei (%),[2],31%
same,Population Tubulin-Different-Phenotype (%),[2],69%
same,Total Cell Count,[2],130
same,Population Apoptotic (%),[3],60%
same,Population Fragmented Nuclei (%),[3],22%
same,Population Healthy Nuclei (%),[3],57%
same,Population Hoechst High Intensity Objects (%),[3],6%
same,Population Membrane Permeable-Phenotype (%),[3],0%
same,Population Mitochondria Different-Phenotype (%),[3],34%
same,Population Mitotic Cells (%),[3],40%
same,Population Normal (%),[3],93%
same,Population Pyknosed Nuclei (%),[3],19%
same,Population Tubulin-Different-Phenotype (%),[3],97%
same,Total Cell Count,[3],271
same,Population Apoptotic (%),[4],48%
same,Population Fragmented Nuclei (%),[4],30%
same,Population Healthy Nuclei (%),[4],44%
same,Population Hoechst High Intensity Objects (%),[4],10%
same,Population Membrane Permeable-Phenotype (%),[4],2%
same,Population Mitochondria Different-Phenotype (%),[4],25%
same,Population Mitotic Cells (%),[4],51%
same,Population Normal (%),[4],89%
same,Population Pyknosed Nuclei (%),[4],25%
same,Population Tubulin-Different-Phenotype (%),[4],92%
same,Total Cell Count,[4],179
same,Population Apoptotic (%),[5],55%
same,Population Fragmented Nuclei (%),[5],24%
same,Population Healthy Nuclei (%),[5],62%
same,Population Hoechst High Intensity Objects (%),[5],3%
same,Population Membrane Permeable-Phenotype (%),[5],0%
same,Population Mitochondria Different-Phenotype (%),[5],5%
same,Population Mitotic Cells (%),[5],45%
same,Population Normal (%),[5],96%
same,Population Pyknosed Nuclei (%),[5],13%
same,Population Tubulin-Different-Phenotype (%),[5],51%
same,Total Cell Count,[5],158
same,Population Apoptotic (%),[6],60%
same,Population Fragmented Nuclei (%),[6],31%
same,Population Healthy Nuclei (%),[6],36%
same,Population Hoechst High Intensity Objects (%),[6],4%
same,Population Membrane Permeable-Phenotype (%),[6],4%
same,Population Mitochondria Different-Phenotype (%),[6],20%
same,Population Mitotic Cells (%),[6],39%
same,Population Normal (%),[6],95%
same,Population Pyknosed Nuclei (%),[6],31%
same,Population Tubulin-Different-Phenotype (%),[6],79%
same,Total Cell Count,[6],125
same,Population Apoptotic (%),[7],73%
same,Population Fragmented Nuclei (%),[7],15%
same,Population Healthy Nuclei (%),[7],68%
same,Population Hoechst High Intensity Objects (%),[7],7%
same,Population Membrane Permeable-Phenotype (%),[7],0%
same,Population Mitochondria Different-Phenotype (%),[7],55%
same,Population Mitotic Cells (%),[7],26%
same,Population Normal (%),[7],92%
same,Population Pyknosed Nuclei (%),[7],16%
same,Population Tubulin-Different-Phenotype (%),[7],94%
same,Total Cell Count,[7],274
same,Population Apoptotic (%),[8],62%
same,Population Fragmented Nuclei (%),[8],27%
same,Population Healthy Nuclei (%),[8],54%
same,Population Hoechst High Intensity Objects (%),[8],5%
same,Population Membrane Permeable-Phenotype (%),[8],3%
same,Population Mitochondria Different-Phenotype (%),[8],41%
same,Population Mitotic Cells (%),[8],37%
same,Population Normal (%),[8],94%
same,Population Pyknosed Nuclei (%),[8],17%
same,Population Tubulin-Different-Phenotype (%),[8],92%
same,Total Cell Count,[8],174
same,Population Apoptotic (%),[9],80%
same,Population Fragmented Nuclei (%),[9],22%
same,Population Healthy Nuclei (%),[9],67%
same,Population Hoechst High Intensity Objects (%),[9],6%
same,Population Membrane Permeable-Phenotype (%),[9],0%
same,Population Mitochondria Different-Phenotype (%),[9],8%
same,Population Mitotic Cells (%),[9],20%
same,Population Normal (%),[9],93%
same,Population Pyknosed Nuclei (%),[9],10%
same,Population Tubulin-Different-Phenotype (%),[9],44%
same,Total Cell Count,[9],161
same,Population Apoptotic (%),[10],64%
same,Population Fragmented Nuclei (%),[10],38%
same,Population Healthy Nuclei (%),[10],41%
same,Population Hoechst High Intensity Objects (%),[10],1%
same,Population Membrane Permeable-Phenotype (%),[10],3%
same,Population Mitochondria Different-Phenotype (%),[10],16%
same,Population Mitotic Cells (%),[10],35%
same,Population Normal (%),[10],98%
same,Population Pyknosed Nuclei (%),[10],20%
same,Population Tubulin-Different-Phenotype (%),[10],80%
same,Total Cell Count,[10],153
same,Population Apoptotic (%),[11],86%
same,Population Fragmented Nuclei (%),[11],20%
same,Population Healthy Nuclei (%),[11],64%
same,Population Hoechst High Intensity Objects (%),[11],8%
same,Population Membrane Permeable-Phenotype (%),[11],0%
same,Population Mitochondria Different-Phenotype (%),[11],62%
same,Population Mitotic Cells (%),[11],13%
same,Population Normal (%),[11],91%
same,Population Pyknosed Nuclei (%),[11],15%
same,Population Tubulin-Different-Phenotype (%),[11],94%
same,Total Cell Count,[11],256
same,Population Fragmented Nuclei (%),[12],32%
same,Population Healthy Nuclei (%),[12],55%
same,Population Hoechst High Intensity Objects (%),[12],4%
same,Population Mitochondria Different-Phenotype (%),[12],36%
same,Population Normal (%),[12],95%
same,Population Pyknosed Nuclei (%),[12],11%
same,Total Cell Count,[12],193
